Data as given in ChEMBL document CHEMBL3739271, “Synthesis and evaluation of a series of resveratrol analogues as potent anti-cancer agents that target tubulin” (2015).
Calls of active or inactive are those of the source. The rule behind the calls is not given here.

Experiments:
[1] = Cytotoxicity against human SNB19 cells by SRB assay; type: functional; conditions: SNB-19
Summary of the method: (§1)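 NCI 60 human tumor cell line panel, sulforhodamine B (SRB) protein-stain read-out. Compounds were first screened at a single dose of 10^-5 M, and selected compounds were then tested in a five-dose format. GI50 is the drug concentration giving a 50% reduction in net protein increase relative to control cells.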

MV4-11 [2] = assay: Anti-leukemia activity against human MV4-11 cells after 48 hrs by Annexin-V staining; type: functional; conditions: MV4-11, 48 h, read-out: LD50 (the source's name)
Summary of the method: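 MV4-11 AML cells exposed to increasing compound concentrations for 24 and 48 h. Viability measured by Annexin V/7-AAD staining and expressed as percent Annexin V-/7-AAD- cells relative to control. N = 5, error bars SD. LD50 values derived from these curves.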

MDA-MB-468 = assay: Cytotoxicity against human MDA-MB-468 cells by SRB assay; type: functional; summary of the method: as §1
SR = assay: Cytotoxicity against human SR cells by SRB assay; type: functional; summary of the method: as §1
NCI/ADR-RES = assay: Cytotoxicity against human NCI/ADR-RES cells by SRB assay; type: functional; summary of the method: as §1
[3] = Cytotoxicity against human OVCAR3 cells by SRB assay; type: functional; conditions: OVCAR-3; summary of the method: as §1
KM12 = assay: Cytotoxicity against human KM12 cells by SRB assay; type: functional; summary of the method: as §1
A498 = assay: Cytotoxicity against human A498 cells by SRB assay; type: functional; summary of the method: as §1
[4] = Cytotoxicity against human SF539 cells by SRB assay; type: functional; conditions: SF-539; summary of the method: as §1
[5] = Cytotoxicity against human RPMI8226 cells by SRB assay; type: functional; conditions: RPMI-8226; summary of the method: as §1
[6] = Cytotoxicity against human MOLT4 cells by SRB assay; type: functional; conditions: MOLT-4; summary of the method: as §1
NCI-H23 = assay: Cytotoxicity against human NCI-H23 cells by SRB assay; type: functional; summary of the method: as §1
U-251 = assay: Cytotoxicity against human U251 cells by SRB assay; type: functional; summary of the method: as §1
[7] = Cytotoxicity against human SF268 cells by SRB assay; type: functional; conditions: SF-268; summary of the method: as §1
[8] = Cytotoxicity against human HCT15 cells by SRB assay; type: functional; conditions: HCT-15; summary of the method: as §1
ACHN = assay: Cytotoxicity against human ACHN cells by SRB assay; type: functional; summary of the method: as §1
[9] = Cytotoxicity against human UO31 cells by SRB assay; type: functional; conditions: UO-31; summary of the method: as §1
SK-MEL-28 = assay: Cytotoxicity against human SK-MEL-28 cells by SRB assay; type: functional; summary of the method: as §1
[10] = Cytotoxicity against human Hs578T cells by SRB assay; type: functional; conditions: Hs-578T; summary of the method: as §1
MCF7 = assay: Cytotoxicity against human MCF7 cells by SRB assay; type: functional; summary of the method: as §1
MDA-MB-435 = assay: Cytotoxicity against human MDA-MB-435 cells by SRB assay; type: functional; summary of the method: as §1
M14 = assay: Cytotoxicity against human M14 cells by SRB assay; type: functional; summary of the method: as §1
[11] = Cytotoxicity against human SNB75 cells by SRB assay; type: functional; conditions: SNB-75; summary of the method: as §1
A549 = assay: Cytotoxicity against human A549 cells by SRB assay; type: functional; summary of the method: as §1
[12] = Cytotoxicity against human OVCAR4 cells by SRB assay; type: functional; conditions: OVCAR-4; summary of the method: as §1
[13] = Cytotoxicity against human LOXIMVI cells by SRB assay; type: functional; conditions: LOX IMVI
Summary of the method: (§2)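 NCI 60-cell-line panel using sulforhodamine B protein stain. Initial single-dose screen at 10^-5 M, then five-dose testing. GI50 is the drug concentration giving a 50% reduction in net protein increase relative to control cells.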

[14] = Cytotoxicity against human HOP92 cells by SRB assay; type: functional; conditions: HOP-92; summary of the method: as §1
[15] = Cytotoxicity against human IGROV1 cells by SRB assay; type: functional; conditions: IGROV-1; summary of the method: as §2
786-0 = assay: Cytotoxicity against human 786-0 cells by SRB assay; type: functional; summary of the method: as §1
SK-MEL-5 = assay: Cytotoxicity against human SK-MEL-5 cells by SRB assay; type: functional; summary of the method: as §1
[16] = Cytotoxicity against human COLO205 cells by SRB assay; type: functional; conditions: COLO 205; summary of the method: as §1
[17] = Cytotoxicity against human HOP62 cells by SRB assay; type: functional; conditions: HOP-62; summary of the method: as §1
CCRF-CEM = assay: Cytotoxicity against human CCRF-CEM cells by SRB assay; type: functional; summary of the method: as §1
[18] = Cytotoxicity against human HCT116 cells by SRB assay; type: functional; conditions: HCT-116; summary of the method: as §1
NCI-H522 = assay: Cytotoxicity against human NCI-H522 cells by SRB assay; type: functional; summary of the method: as §1
MDA-MB-231 = assay: Cytotoxicity against human MDA-MB-231 cells by SRB assay; type: functional; summary of the method: as §1
[19] = Cytotoxicity against human SKOV3 cells by SRB assay; type: functional; conditions: SK-OV-3; summary of the method: as §1
[20] = Cytotoxicity against human HCC2998 cells by SRB assay; type: functional; conditions: HCC 2998; summary of the method: as §1
K562 = assay: Cytotoxicity against human K562 cells by SRB assay; type: functional; summary of the method: as §1
[21] = Cytotoxicity against human SF295 cells by SRB assay; type: functional; conditions: SF-295; summary of the method: as §1
[22] = Cytotoxicity against human UACC62 cells by SRB assay; type: functional; conditions: UACC-62; summary of the method: as §1
HT-29 = assay: Cytotoxicity against human HT-29 cells by SRB assay; type: functional; summary of the method: as §1
[23] = Cytotoxicity against human SW620 cells by SRB assay; type: functional; conditions: SW-620; summary of the method: as §1
[24] = Cytotoxicity against human HL-60(TB) cells by SRB assay; type: functional; summary of the method: as §2
CAKI-1 = assay: Cytotoxicity against human CAKI-1 cells by SRB assay; type: functional; summary of the method: as §1
MV4-11 [25] = assay: Inhibition of alpha-tubulin polymerization in human MV4-11 cells at 25 to 100 nM after 2 hrs by Western blotting; type: cell-based
Summary of the method: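 MV4-11 cells treated for 2 hours at 25, 50 and 100 nM. Microtubule polymerization then assessed by immunoblot.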

SK-MEL-2 = assay: Cytotoxicity against human SK-MEL-2 cells by SRB assay; type: functional; summary of the method: as §1

COc1ccc(/C=C(\C#N)c2ccc(OC)c(OC)c2)cc1O
GI50 [1]: 50 nM | CC50 (MV4-11 [2]): 353 nM | GI50 (MDA-MB-468): 40 nM | GI50 (SR): 20 nM | GI50 (NCI/ADR-RES): 20 nM | GI50 [3]: 20 nM | GI50 (KM12): 20 nM | GI50 (A498): 20 nM | GI50 [4]: 20 nM | GI50 [5]: 40 nM | GI50 [6]: 50 nM | GI50 (NCI-H23): 70 nM | GI50 (U-251): 40 nM | GI50 [7]: 60 nM | GI50 [8]: 40 nM | GI50 (ACHN): 80 nM | GI50 [9]: 60 nM | GI50 (SK-MEL-28): 1110 nM | GI50 [10]: 30 nM | GI50 (MCF7): 30 nM | GI50 (MDA-MB-435): < 10 nM | GI50 (M14): 30 nM | GI50 [11]: 20 nM | GI50 (A549): 210 nM | GI50 [12]: 1560 nM | GI50 [13]: 60 nM | GI50 [14]: 1690 nM | GI50 [15]: 60 nM | GI50 (786-0): 360 nM | GI50 (SK-MEL-5): 40 nM | GI50 [16]: 1240 nM | GI50 [17]: 30 nM | GI50 (CCRF-CEM): 30 nM | GI50 [18]: 40 nM | GI50 (NCI-H522): < 10 nM | GI50 (MDA-MB-231): 40 nM | GI50 [19]: 50 nM | GI50 [20]: 1810 nM | GI50 (K562): 20 nM | GI50 [21]: 100 nM | GI50 [22]: 20 nM | GI50 (HT-29): 570 nM | GI50 [23]: 40 nM | GI50 [24]: 30 nM

COc1ccc(/C=C(\C#N)c2cc(OC)c(OC)c(OC)c2)cc1O
GI50 [1]: < 10 nM | CC50 (MV4-11 [2]): 38.6 nM | GI50 (MDA-MB-468): < 10 nM | GI50 (SR): < 10 nM | GI50 (CAKI-1): 30 nM | GI50 (NCI/ADR-RES): < 10 nM | GI50 [3]: < 10 nM | GI50 (KM12): < 10 nM | GI50 (A498): < 10 nM | GI50 [4]: < 10 nM | GI50 [5]: < 10 nM | GI50 [6]: < 10 nM | GI50 (NCI-H23): < 10 nM | GI50 (U-251): 10 nM | inhibition (MV4-11 [25]): Active | GI50 [7]: < 10 nM | GI50 (SK-MEL-2): < 10 nM | GI50 [8]: < 10 nM | GI50 (ACHN): < 10 nM | GI50 [9]: < 10 nM | GI50 (SK-MEL-28): 1010 nM | GI50 [10]: < 10 nM | GI50 (MCF7): < 10 nM | GI50 (MDA-MB-435): < 10 nM | GI50 (M14): < 10 nM | GI50 [11]: < 10 nM | GI50 (A549): < 10 nM | GI50 [12]: < 10 nM | GI50 [13]: < 10 nM | GI50 [14]: < 10 nM | GI50 [15]: < 10 nM | GI50 (786-0): < 10 nM | GI50 (SK-MEL-5): < 10 nM | GI50 [16]: 2990 nM | GI50 [17]: < 10 nM | GI50 (CCRF-CEM): < 10 nM | GI50 [18]: < 10 nM | GI50 (NCI-H522): < 10 nM | GI50 (MDA-MB-231): < 10 nM | GI50 [19]: 10 nM | GI50 [20]: 20 nM | GI50 (K562): < 10 nM | GI50 [21]: 50 nM | GI50 [22]: < 10 nM | GI50 (HT-29): 3180 nM | GI50 [23]: < 10 nM | GI50 [24]: < 10 nM
